Experimental data reported in ChEMBL document CHEMBL3616462, “Synthesis and antiviral activity of maleopimaric and quinopimaric acids' derivatives” (Bioorg Med Chem, 2015).

Experiments:
[1] = Cytotoxicity against Influenza A virus (A/California/07/2009(H1N1)) infected MDCK cells; format: cell-based, Canis lupus familiaris; conditions: dog
[2] = Selectivity index, ratio of CC50 for Influenza B virus (B/Florida/4/2006) infected MDCK cells to EC50 for antiviral activity against Influenza B virus (B/Florida/4/2006) in MDCK cells; format: toxicity, cell-based; conditions: dog; read-out: Ratio CC50/EC50
[3] = Selectivity index, ratio of CC50 for Influenza A virus (A/Viet Nam/1203/2004(H5N1)) infected MDCK cells to EC50 for antiviral activity against Influenza A virus (A/Viet Nam/1203/2004(H5N1)) infected in MDCK cells; format: toxicity, cell-based; conditions: dog; read-out: Ratio CC50/EC50
[4] = Antiviral activity against Influenza A virus (A/California/07/2009(H1N1)) infected in MDCK cells; format: functional, cell-based
[5] = Cytotoxicity against Influenza A virus (A/Viet Nam/1203/2004(H5N1)) infected MDCK cells; format: cell-based, Canis lupus familiaris; conditions: dog
[6] = Antiviral activity against Influenza A virus (A/Brisbane/10/2007(H3N2)) infected in MDCK cells; format: functional, cell-based
[7] = Selectivity index, ratio of CC50 for Influenza A virus (A/California/07/2009(H1N1)) infected MDCK cells to EC50 for antiviral activity against Influenza A virus H1N1 (A/California/07/2009(H1N1)) infected in MDCK cells; format: toxicity, cell-based; conditions: dog; read-out: Ratio CC50/EC50
[8] = test system: Influenza B virus; test: Antiviral activity against Influenza B virus (B/Florida/4/2006) in MDCK cells; format: functional, cell-based; conditions: B/Florida/4/2006, MDCK
[9] = Cytotoxicity against Influenza B virus (B/Florida/4/2006) infected MDCK cells; format: cell-based, Canis lupus familiaris; conditions: dog
[10] = Cytotoxicity against Influenza A virus (A/Brisbane/10/2007(H3N2)) infected MDCK cells; format: cell-based, Canis lupus familiaris; conditions: dog
[11] = Antiviral activity against Influenza A virus (A/Viet Nam/1203/2004(H5N1)) infected in MDCK cells; format: functional, cell-based
[12] = Selectivity index, ratio of CC50 for Influenza A virus (A/Brisbane/10/2007(H3N2)) infected MDCK cells to EC50 for antiviral activity against Influenza A virus (A/Brisbane/10/2007(H3N2)); format: toxicity, cell-based; conditions: dog; read-out: Ratio CC50/EC50
[13] = Toxicity against human Huh7ET cells assessed as reduction in beta-actin RNA levels at 20 uM; format: cell-based, Huh-7; conditions: values are per cent of control; for response, % of control at 20 µM: Huh7ET cells
Method in brief: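 HCV RNA replicon assay in Huh7 ET cells. Compounds were added in triplicate at a single concentration of 20 µM. Cytotoxicity was read as β-actin RNA as % of control, alongside HCV RNA-derived luciferase activity. Interferon-α (2 IU/mL) was the positive control.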

[14] = Selectivity index, ratio of toxicity against human Huh7ET cells assessed as reduction in beta-actin RNA levels at 20 uM to antiviral activity against HCV infected in human Huh7ET cells assessed as reduction in HCV RNA-derived luciferase activity at 20 uM by luciferase reporter gene assay; format: cell-based, Huh-7; conditions: read-out: Selectivity Index
Method in brief: (§1)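 HCV RNA replicon assay in Huh7 ET cells. Compounds were added in triplicate at a single concentration of 20 µM. Antiviral activity was read as HCV RNA-derived luciferase signal, expressed as % of control. Toxicity was read as β-actin RNA, % of control. SI = toxicity/antiviral activity. Interferon-α (2 IU/mL) was the positive control.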

[15] = Cytotoxicity against HBV infected human HepG2(2.2.15) cells; format: cell-based; conditions: HBV infected HepG2(2.2.15) cells
Method in brief: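 Toxicity was measured on confluent 2.2.15 cells alongside the primary anti-HBV assay. CC50 is given in µM.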

[16] = test system: Hepatitis B virus; test: Antiviral activity against HBV infected in human HepG2(2.2.15) cells; format: functional, organism-based
Method in brief: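 Primary anti-HBV screen in confluent 2.2.15 cells, run alongside a toxicity assay in the same cells. Compounds were supplied as DMSO solutions.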

[17] = test system: Hepatitis C virus; test: Antiviral activity against HCV infected in human Huh7ET cells assessed as reduction in HCV RNA-derived luciferase activity at 20 uM by luciferase reporter gene assay; format: functional, Hepacivirus hominis; conditions: Huh-7; method in brief: as §1
[18] = Selectivity index, ratio of CC50 for human rhinovirus 2 infected MDCK cells to EC50 for antiviral activity against human rhinovirus 2 infected in MDCK cells; format: toxicity, cell-based; conditions: dog, MDCK cells infected with human rhinovirus 2; read-out: Ratio CC50/EC50
[19] = Cytotoxicity against HPV11 infected PHK cells epithelial raft cultures by standard AACF screening assay; format: cell-based; conditions: human
[20] = Cytotoxicity against SARS coronavirus Urbani infected African green monkey Vero 76 cells; format: cell-based; conditions: chlorocebus sabaeus, Vero 76 cells infected with SARS coronavirus Urbani
[21] = Cytotoxicity against Adenovirus Chicago 65089 infected human A549 cells; format: cell-based; conditions: A549 cells infected with Adenovirus Chicago 65089
Method in brief: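 Respiratory-virus panel screen on A-549 cells, with compounds supplied as DMSO solutions. CC50 is the cell inhibitory concentration at the 50% endpoint, in µM.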

[22] = test system: human papillomavirus 11; test: Antiviral activity against HPV11 infected in PHK cells epithelial raft cultures by standard AACF screening assay; format: functional, organism-based; conditions: human papillomavirus 11, PHK
[23] = test system: rhinovirus A2; test: Antiviral activity against human rhinovirus 2 infected in MDCK cells; format: functional, organism-based; conditions: Rhinovirus A
[24] = Antiviral activity against SARS coronavirus Urbani infected in African green monkey Vero 76 cells; format: functional, cell-based; conditions: Severe acute respiratory syndrome-related coronavirus
[25] = Cytotoxicity against human rhinovirus 2 infected MDCK cells; format: cell-based, Canis lupus familiaris; conditions: dog, MDCK cells infected with human rhinovirus 2
[26] = test system: unidentified adenovirus; test: Antiviral activity against Adenovirus Chicago 65089 infected in human A549 cells; format: functional, organism-based; conditions: Chicago 65089, A549
[27] = Selectivity index, ratio of CC50 for ARS coronavirus Urbani infected African green monkey Vero 76 cells to EC50 for antiviral activity against ARS coronavirus Urbani infected in African green monkey Vero 76 cells; format: toxicity, cell-based; conditions: Vero 76 cells infected with SARS coronavirus Urbani, read-out: Ratio CC50/EC50

Row | Structure (SMILES) | CC50 [1] [µM] | selectivity ratio [2] | selectivity ratio [3] | EC50 [4] [µM] | CC50 [5] [µM] | EC50 [6] [µM] | selectivity ratio [7] | EC50 [8] [µM] | CC50 [9] [µM] | CC50 [10] [µM] | EC50 [11] [µM] | selectivity ratio [12] | response, % of control at 20 µM [13] [%] | selectivity ratio at 20 µM [14] | CC50 [15] [µM] | EC50 [16] [µM] | EC90 [16] [µM] | inhibition at 20 µM [17] [%] | further results
1 | CC(C)C1=C[C@]23CC[C@@H]4[C@](C)(CCC[C@@]4(C)C(=O)O)[C@H]2C[C@H]1[C@H]1C(=O)OC(=O)[C@H]13 | 48 | 1.3 | 1.1 | 31 | 35 | 37 | 1.5 | 27 | 36 | 44 | 32 | 1.2 |  |  |  |  |  |  | 
2 | CC(C)C1=C[C@@]23CC[C@@H]4[C@](C)(CCC[C@@]4(C)C(=O)O)[C@H]2C[C@@H]1[C@H]1C(=O)CCC(=O)[C@H]13 |  | 4 |  |  |  | 32 |  | 8.6 | 34 | 36 |  | 1.1 | 88 | < 1 | 62 | > 10 | > 10 | 0 | 
3 | COC(=O)[C@]1(C)CCC[C@]2(C)[C@H]3C[C@H]4C(C(C)C)=C[C@]3(CC[C@H]21)[C@@H]1C(=O)[C@H]2O[C@H]2C(=O)[C@@H]14 | 34 | 1 | 1 | 29 | 3.3 | > 23 | 1.2 | 3.2 | 3.3 | 23 | 3.2 |  |  |  |  |  |  |  | 
4 | COC(=O)[C@]1(C)CCC[C@]2(C)[C@H]3C[C@H]4C(C(C)C)=C[C@]3(CC[C@H]21)[C@@H]1/C(=N/O)CCC2(OCCO2)[C@@H]14 | 2.9 | 1 | 1 | > 2.9 | 3.3 | 3.2 |  | 3.2 | 3.2 | 3.3 | 3.2 | 1 | 0.2 | < 1 | 20 | > 10 | > 10 | 97.9 | selectivity ratio [18]: 1; CC50 [19]: < 50 µM; CC50 [20]: 2.4 µM; CC50 [21]: 9.8 µM; EC50 [22]: > 50 µM; EC50 [23]: 3.2 µM; EC50 [24]: > 2.4 µM; CC50 [25]: 3.2 µM; EC50 [26]: > 9.8 µM
5 | COC(=O)[C@H](C)NC(=O)[C@]1(C)CCC[C@]2(C)[C@H]3C[C@H]4C(C(C)C)=C[C@]3(CC[C@H]21)[C@@H]1C(=O)OC(=O)[C@@H]14 | 34 | 1 | 1 | 32 | 33 | 32 | 1.1 | 32 | 33 | 33 | 32 | 1 |  |  |  |  |  |  | 
6 | COC(=O)[C@H](CCSC)NC(=O)[C@]1(C)CCC[C@]2(C)[C@H]3C[C@H]4C(C(C)C)=C[C@]3(CC[C@H]21)[C@@H]1C(=O)OC(=O)[C@@H]14 | 34 | 1 | 1 | 31 | 32 | > 30 | 1.1 | 32 | 32 | 30 | 32 |  |  |  |  |  |  |  | 
7 | COC(=O)[C@]1(C)CCC[C@]2(C)[C@H]3C[C@H]4C(C(C)C)=C[C@]3(CC[C@H]21)[C@@H]1C(=O)CCC(=O)[C@@H]14 | > 100 | > 3.1 |  | > 100 | > 100 | > 100 |  | 32 | > 100 | > 100 | > 100 |  |  |  |  |  |  |  | 
8 | COC(=O)[C@]1(C)CCC[C@]2(C)[C@H]3C[C@H]4C(C(C)C)=C[C@]3(CC[C@H]21)[C@@H]1C(=O)CC[C@H](OC(=O)c2cccnc2)[C@@H]14 | 35 | 1 | 1 | 32 | 3.2 | 32 | 1.1 | 3.2 | 3.2 | 33 | 3.2 | 1 |  |  |  |  |  |  | 
9 | COC(=O)[C@]1(C)CCC[C@]2(C)[C@H]3C[C@H]4C(C(C)C)=C[C@]3(CC[C@H]21)[C@@H]1C(=O)CC[C@H](OC(=O)/C=C/c2ccccc2)[C@@H]14 | 35 | 2.4 |  | 31 | 9 | > 17 | 1.1 | 10 | 24 | 17 | > 9 |  |  |  |  |  |  |  | 
10 | COC(=O)[C@]1(C)CCC[C@]2(C)[C@H]3C[C@H]4C(C(C)C)=C[C@]3(CC[C@H]21)[C@H]1[C@@H]4[C@@H](OC(=O)CCC(=O)O)CC[C@@H]1OC(=O)CCC(=O)O |  | 1.1 | 1 |  | 3.2 |  |  | 3.1 | 3.4 |  | 3.2 |  | 6.4 | < 1 | 21 | > 10 | > 10 | 96.6 | selectivity ratio [18]: 1.1; CC50 [19]: < 50 µM; CC50 [20]: 3.6 µM; CC50 [21]: 10 µM; selectivity ratio [27]: 1.1; EC50 [22]: > 50 µM; EC50 [23]: 31 µM; EC50 [24]: 3.2 µM; CC50 [25]: 33 µM; EC50 [26]: > 10 µM
11 | COC(=O)[C@]1(C)CCC[C@]2(C)[C@H]3CC4C(C(C)C)=C[C@]3(CC[C@H]21)[C@@H]1NC(=O)CC[C@H](O)[C@H]41 | 33 | 1.5 |  | 32 | 28 | > 28 | 1 | 24 | 35 | 28 | > 28 |  | 102 | > 1 | 58 | > 10 | > 10 | 97.3 | CC50 [19]: < 50 µM; CC50 [20]: 32 µM; CC50 [21]: 29 µM; selectivity ratio [27]: 5.1; EC50 [22]: < 50 µM; EC50 [23]: > 28 µM; EC50 [24]: 6.3 µM; CC50 [25]: 28 µM; EC50 [26]: > 29 µM
12 | COC(=O)[C@]1(C)CCC[C@]2(C)[C@H]3C[C@H]4C(=C(C)C)C5O[C@@]6(O)CCC(=O)[C@H]4[C@@H]6[C@@]53CC[C@H]21 |  |  |  |  |  |  |  |  |  |  |  |  |  | > 1 | 59 | > 10 | > 10 | 68.4 | response, % of control ([13]; huh-7, 20 µM): 151.2%
